# Laboratory results published in ChEMBL document CHEMBL1146983, “The design and synthesis of human branched-chain amino acid aminotransferase inhibitors for treatment of neurodegenerative diseases” (Bioorg Med Chem Lett, 2006).
# pIC50: −log10 of the molar value.
# Biological target: T1, Branched-chain-amino-acid aminotransferase, cytosolic (Homo sapiens, UniProt P54687)
# T1 sequence (P54687 whole entry): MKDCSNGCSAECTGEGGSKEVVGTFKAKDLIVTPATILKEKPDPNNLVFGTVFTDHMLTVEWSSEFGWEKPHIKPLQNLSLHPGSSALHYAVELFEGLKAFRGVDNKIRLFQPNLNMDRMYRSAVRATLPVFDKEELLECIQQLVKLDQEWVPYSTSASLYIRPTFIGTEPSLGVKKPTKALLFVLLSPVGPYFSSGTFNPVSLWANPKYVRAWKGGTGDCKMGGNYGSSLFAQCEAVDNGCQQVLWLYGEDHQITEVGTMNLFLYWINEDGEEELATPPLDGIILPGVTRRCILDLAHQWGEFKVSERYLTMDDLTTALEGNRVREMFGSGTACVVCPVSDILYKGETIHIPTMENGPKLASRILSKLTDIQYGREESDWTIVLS
# Assay: Inhibition of human BCATc
# Method in brief: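 Recombinant hBCATc (E. coli-expressed, purified; 50-100 nM) coupled to saturating purified bovine liver GDH. Mix: 25 mM NaPi pH 7.8, 0.75 mM L-leucine, 0.5 mM α-ketoglutarate, 10 μM pyridoxal phosphate, 1 mM NAD+, 4 mM ADP, 2 mM DTT, 12.5 mM EDTA, 1% DMSO final. 37 °C; A340 read over 20 min. IC50 from 8 to 10 point curves.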
row,pIC50,SMILES
1,4.74,O=C(NNS(=O)(=O)c1ccccc1)c1cc2ccccc2o1
2,< 4.46,O=C(NNS(=O)(=O)c1cccc(Cl)c1)c1cccc2c1oc1ccccc12
3,5.49,Cc1ccccc1S(=O)(=O)NNC(=O)c1ccc2oc3ccccc3c2c1
4,5.63,O=C(NNS(=O)(=O)c1ccccc1)c1ccc2oc3ccccc3c2c1
5,5.38,O=C(NNS(=O)(=O)c1ccccc1)c1cc2cc(Cl)ccc2o1
6,4.82,O=C(NNS(=O)(=O)c1ccccc1)c1cc2cc(Br)ccc2[nH]1
7,5.94,Cc1ccccc1S(=O)(=O)NNC(=O)c1cc2cc(Cl)ccc2[nH]1
8,4.44,O=C(NNS(=O)(=O)c1ccccc1)c1cc2ccccc2[nH]1
9,5.60,O=C(NNS(=O)(=O)c1ccccc1)c1cc2cc(Br)ccc2o1
10,4.25,COc1ccc2[nH]c(C(=O)NNS(=O)(=O)c3ccccc3)cc2c1
11,4.48,O=C(NNS(=O)(=O)c1ccccc1)c1cnc2ccccc2c1
12,5.92,Cc1cccc(S(=O)(=O)NNC(=O)c2cc3cc(Cl)ccc3o2)c1
13,5.24,O=C(NNS(=O)(=O)c1ccccc1Cl)c1cc2cc(Cl)ccc2o1
14,4.88,O=C(NNS(=O)(=O)c1ccccc1)c1ccc2ncccc2c1
15,5.55,Cc1cccc(S(=O)(=O)NNC(=O)c2cccc3c2oc2ccccc23)c1
